Reference: ChEMBL document CHEMBL4004835, “Discovery of Novel Disruptor of Silencing Telomeric 1-Like (DOT1L) Inhibitors using a Target-Specific Scoring Function for the (S)-Adenosyl-l-methionine (SAM)-Dependent Methyltransferase Family” (J Med Chem, 2017)
pIC50, pKd: −log10 of the molar value.

How the values were obtained:
[1] = target: T1, Histone-lysine N-methyltransferase, H3 lysine-79 specific (Homo sapiens, UniProt Q8TEK3); test: Inhibition of N-terminal 6His-tagged human DOT1L (1 to 416 residues) expressed in Escherichia coli BL21(DE3) at 50 uM preincubated for 15 mins followed by [3H]-SAM addition measured after 120 mins by radioactive methylation assay
Summary of the method: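 DOT1L and compound preincubated 15 min at room temperature; oligonucleosome and 3H-SAM added; reaction 120 min at room temperature, stopped with cold SAM; transferred to 0.5% PEI-pretreated filter plate, washed 3× with water, read by liquid scintillation counting.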
Target sequence in this assay (Q8TEK3 whole entry, looked up, the tested form may be a part): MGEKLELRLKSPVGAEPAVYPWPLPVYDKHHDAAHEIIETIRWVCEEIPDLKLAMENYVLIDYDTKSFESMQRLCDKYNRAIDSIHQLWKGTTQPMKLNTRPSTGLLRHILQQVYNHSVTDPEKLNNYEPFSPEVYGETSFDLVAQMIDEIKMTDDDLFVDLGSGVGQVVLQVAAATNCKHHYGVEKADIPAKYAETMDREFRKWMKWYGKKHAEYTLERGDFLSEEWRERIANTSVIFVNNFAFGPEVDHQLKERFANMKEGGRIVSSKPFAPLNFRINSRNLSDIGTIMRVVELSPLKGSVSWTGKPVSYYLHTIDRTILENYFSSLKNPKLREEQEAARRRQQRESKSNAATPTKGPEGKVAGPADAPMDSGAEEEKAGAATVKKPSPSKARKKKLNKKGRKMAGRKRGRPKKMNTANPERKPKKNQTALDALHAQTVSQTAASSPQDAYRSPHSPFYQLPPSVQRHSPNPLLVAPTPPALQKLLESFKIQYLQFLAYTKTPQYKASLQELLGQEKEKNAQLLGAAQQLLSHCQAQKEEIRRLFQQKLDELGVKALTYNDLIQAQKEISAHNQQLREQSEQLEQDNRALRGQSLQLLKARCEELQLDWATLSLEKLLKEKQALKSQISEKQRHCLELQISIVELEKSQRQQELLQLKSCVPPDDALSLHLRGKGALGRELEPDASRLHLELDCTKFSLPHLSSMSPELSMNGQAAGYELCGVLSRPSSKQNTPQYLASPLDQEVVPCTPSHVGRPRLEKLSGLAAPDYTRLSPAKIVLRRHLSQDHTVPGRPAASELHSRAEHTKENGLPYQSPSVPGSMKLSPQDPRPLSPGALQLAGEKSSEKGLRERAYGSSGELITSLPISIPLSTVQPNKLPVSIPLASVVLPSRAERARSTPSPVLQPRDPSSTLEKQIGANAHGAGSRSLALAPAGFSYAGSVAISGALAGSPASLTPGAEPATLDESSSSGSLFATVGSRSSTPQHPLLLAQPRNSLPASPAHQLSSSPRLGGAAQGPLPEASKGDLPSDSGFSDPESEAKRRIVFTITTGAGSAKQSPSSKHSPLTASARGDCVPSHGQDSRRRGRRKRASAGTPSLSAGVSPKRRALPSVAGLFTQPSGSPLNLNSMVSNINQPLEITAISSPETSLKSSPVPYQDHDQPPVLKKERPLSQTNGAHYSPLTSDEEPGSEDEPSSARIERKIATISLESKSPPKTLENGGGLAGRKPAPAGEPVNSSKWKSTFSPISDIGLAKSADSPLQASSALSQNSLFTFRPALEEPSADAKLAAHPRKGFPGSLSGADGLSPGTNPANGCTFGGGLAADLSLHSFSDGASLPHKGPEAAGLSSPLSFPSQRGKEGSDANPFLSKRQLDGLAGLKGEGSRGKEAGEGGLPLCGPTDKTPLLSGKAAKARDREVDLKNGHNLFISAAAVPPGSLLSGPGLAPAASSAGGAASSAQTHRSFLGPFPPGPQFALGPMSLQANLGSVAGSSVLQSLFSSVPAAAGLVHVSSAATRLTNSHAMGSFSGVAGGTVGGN

[2] = target: DNA (cytosine-5)-methyltransferase 1 (Homo sapiens) (UniProt P26358); test: Inhibition of DNMT1 (unknown origin) at 50 and 100 uM preincubated for 15 mins followed by poly(dI-DC) substrate and [3H]-SAM addition after 120 mins by liquid MicroBeta counting
DNA (cytosine-5)-methyltransferase 1 (Homo sapiens), sequence (P26358 whole entry): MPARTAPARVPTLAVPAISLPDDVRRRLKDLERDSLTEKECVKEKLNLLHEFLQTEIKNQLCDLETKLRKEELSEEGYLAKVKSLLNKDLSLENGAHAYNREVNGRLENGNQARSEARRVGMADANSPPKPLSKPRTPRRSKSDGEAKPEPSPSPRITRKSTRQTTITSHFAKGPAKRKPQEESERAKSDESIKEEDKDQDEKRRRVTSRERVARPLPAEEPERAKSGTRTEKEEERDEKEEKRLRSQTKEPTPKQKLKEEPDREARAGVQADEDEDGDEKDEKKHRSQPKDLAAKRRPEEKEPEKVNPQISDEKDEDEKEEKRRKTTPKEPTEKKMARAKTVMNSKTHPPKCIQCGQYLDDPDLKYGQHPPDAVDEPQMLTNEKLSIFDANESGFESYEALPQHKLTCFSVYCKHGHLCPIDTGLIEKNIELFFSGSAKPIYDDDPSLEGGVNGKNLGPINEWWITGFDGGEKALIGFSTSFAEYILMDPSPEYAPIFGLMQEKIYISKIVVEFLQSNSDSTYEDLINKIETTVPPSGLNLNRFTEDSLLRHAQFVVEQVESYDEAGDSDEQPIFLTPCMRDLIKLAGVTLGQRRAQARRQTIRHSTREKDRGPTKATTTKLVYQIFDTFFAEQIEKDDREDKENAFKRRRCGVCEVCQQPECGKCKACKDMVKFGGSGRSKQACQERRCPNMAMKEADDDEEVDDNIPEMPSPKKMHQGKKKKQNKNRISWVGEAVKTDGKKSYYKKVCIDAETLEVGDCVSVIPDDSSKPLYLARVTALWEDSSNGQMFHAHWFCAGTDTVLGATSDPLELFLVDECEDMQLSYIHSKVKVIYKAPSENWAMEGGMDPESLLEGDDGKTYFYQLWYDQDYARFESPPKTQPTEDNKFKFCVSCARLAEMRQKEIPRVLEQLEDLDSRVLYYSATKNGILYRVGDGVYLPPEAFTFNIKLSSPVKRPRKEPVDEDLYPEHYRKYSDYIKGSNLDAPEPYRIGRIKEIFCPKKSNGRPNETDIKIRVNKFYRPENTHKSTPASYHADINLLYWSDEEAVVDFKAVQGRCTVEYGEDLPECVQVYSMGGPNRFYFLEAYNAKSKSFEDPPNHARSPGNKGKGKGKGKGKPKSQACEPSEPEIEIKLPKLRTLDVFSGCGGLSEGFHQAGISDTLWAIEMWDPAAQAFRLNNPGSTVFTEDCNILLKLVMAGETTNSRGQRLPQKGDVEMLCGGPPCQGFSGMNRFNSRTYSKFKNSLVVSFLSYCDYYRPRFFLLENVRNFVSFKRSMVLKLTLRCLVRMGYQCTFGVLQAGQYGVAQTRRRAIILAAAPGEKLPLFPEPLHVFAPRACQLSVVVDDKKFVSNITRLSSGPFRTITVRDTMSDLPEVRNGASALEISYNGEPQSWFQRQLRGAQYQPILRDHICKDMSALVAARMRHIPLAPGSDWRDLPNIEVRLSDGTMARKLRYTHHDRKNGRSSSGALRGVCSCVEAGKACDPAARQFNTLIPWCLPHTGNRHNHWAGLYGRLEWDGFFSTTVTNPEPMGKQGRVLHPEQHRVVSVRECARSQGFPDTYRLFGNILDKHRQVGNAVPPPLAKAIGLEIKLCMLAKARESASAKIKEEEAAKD
Summary of the method: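 In modified Tris buffer, enzyme preincubated 15 min at room temperature; poly(dI-dC) substrate and [3H]SAM added; 120 min at 37 °C; reaction transferred to 0.5% PEI-pretreated filter plates, vacuumed, read by MicroBeta; SAH as positive control.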

[3] = target: Histone-lysine N-methyltransferase, H3 lysine-36 specific (Homo sapiens) (UniProt Q96L73); test: Inhibition of NSD1 (unknown origin) at 50 and 100 uM preincubated for 15 mins followed by substrate and [3H]-SAM addition after 120 mins by MicroBeta counting
Summary of the method: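 In modified Tris buffer, enzyme incubated 15 min at room temperature, then substrate and [3H]SAM added; stopped at 120 min with cold SAM; transferred to a 0.5% PEI-pretreated GF/B plate, washed 3× with water, read by MicroBeta.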

[4] = target: Histone-lysine N-methyltransferase EZH2 (Homo sapiens) (UniProt Q15910); test: Inhibition of EZH2 (unknown origin) at 50 and 100 uM preincubated for 15 mins followed by substrate and [3H]-SAM addition for 60 mins in presence of H3K27me peptide measured after 60 mins by liquid scintillation counting method
Histone-lysine N-methyltransferase EZH2 (Homo sapiens), sequence (Q15910 whole entry, looked up): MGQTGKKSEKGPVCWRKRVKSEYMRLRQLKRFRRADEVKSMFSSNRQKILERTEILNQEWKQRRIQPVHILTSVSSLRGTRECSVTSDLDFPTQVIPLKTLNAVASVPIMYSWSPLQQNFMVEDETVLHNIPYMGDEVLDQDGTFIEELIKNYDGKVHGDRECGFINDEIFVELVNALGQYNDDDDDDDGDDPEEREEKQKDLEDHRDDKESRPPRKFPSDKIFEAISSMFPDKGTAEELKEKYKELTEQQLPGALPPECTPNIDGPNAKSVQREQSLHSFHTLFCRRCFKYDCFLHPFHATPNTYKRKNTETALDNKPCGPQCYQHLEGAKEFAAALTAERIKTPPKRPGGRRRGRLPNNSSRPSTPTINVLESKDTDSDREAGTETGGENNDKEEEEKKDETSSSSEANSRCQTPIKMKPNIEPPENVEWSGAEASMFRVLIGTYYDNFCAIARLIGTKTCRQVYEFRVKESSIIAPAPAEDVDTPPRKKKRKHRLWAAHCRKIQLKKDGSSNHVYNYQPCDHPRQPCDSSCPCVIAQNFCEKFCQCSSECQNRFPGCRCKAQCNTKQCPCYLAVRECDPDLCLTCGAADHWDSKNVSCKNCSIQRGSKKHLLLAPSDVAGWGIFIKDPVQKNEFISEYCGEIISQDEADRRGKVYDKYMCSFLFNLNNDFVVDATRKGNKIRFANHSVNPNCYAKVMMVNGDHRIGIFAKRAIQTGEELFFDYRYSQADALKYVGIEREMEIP
Summary of the method: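 In modified Tris buffer with H3K27me peptide, enzyme preincubated 15 min at room temperature; substrate added to start; stopped with cold SAM; mix on Flashplate at least 60 min at room temperature, washed with water plus 0.1% Tween-20, read by scintillation counting.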

MV4-11 [5] = test: Induction of cell cycle arrest in human MV4-11 cells assessed as accumulation at G1 phase at 6.25 uM after 48 hrs by propidium iodide/RNase-staining based flow cytometric analysis (reference value: 68.16 %); type: functional
Summary of the method: (§1)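 MV4-11 cells (2 × 10^6) seeded in 12-well dishes, treated with different concentrations for 48 h, processed with a PI/RNase staining kit and analysed for cell-cycle distribution by FACSCalibur flow cytometry.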

[6] = target: T1, Histone-lysine N-methyltransferase, H3 lysine-79 specific; test: Binding affinity to human N-terminal 6His-tagged DOT1L (1 to 416 residues) expressed in Escherichia coli BL21(DE3) after 150 secs by SPR-based binding assay
Target sequence in this assay (Q8TEK3 whole entry, the tested form may be a part): as the sequence (Q8TEK3 whole entry, looked up, the tested form may be a part) above

Kasumi 1 = test: Cytotoxicity against human Kasumi-1 cells assessed as reduction in cell viability after 72 hrs by alamar blue assay; type: functional, cell-based; conditions: Kasumi 1, 72 h
Summary of the method: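 Cells cultured in RPMI 1640 with 10% FBS and 1% penicillin/streptomycin, treated with a range of concentrations or equal DMSO, 37 °C, 5% CO2, 72 h. Viability read by alamar blue (ex 544/em 590 nm); percent proliferation and IC50 curve fitted.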

MV4-11 [7] = test: Induction of cell cycle arrest in human MV4-11 cells assessed as accumulation at G1 phase at 12.5 uM after 48 hrs by propidium iodide/RNase-staining based flow cytometric analysis (reference value: 68.16 %); type: functional; summary of the method: as §1
MV4-11 [8] = test: Induction of cell cycle arrest in human MV4-11 cells assessed as accumulation at S phase at 12.5 uM after 48 hrs by propidium iodide/RNase-staining based flow cytometric analysis (reference value: 24.40 %); type: functional; summary of the method: as §1
MV4-11 [9] = test: Induction of cell cycle arrest in human MV4-11 cells assessed as accumulation at G2 phase at 25 uM after 48 hrs by propidium iodide/RNase-staining based flow cytometric analysis (reference value: 7.44 %); type: functional; summary of the method: as §1
MV4-11 [10] = test: Induction of cell cycle arrest in human MV4-11 cells assessed as accumulation at G2 phase at 50 uM after 48 hrs by propidium iodide/RNase-staining based flow cytometric analysis (reference value: 7.44 %); type: functional; summary of the method: as §1
MV4-11 [11] = test: Induction of apoptosis in human MV4-11 cells assessed as viable cells at 6.25 uM after 72 hrs by annexin V/FITC and propidium iodide staining-based flow cytometric analysis (reference value: 90.3 %); type: functional; conditions: MV4-11, 72 h, read-out: Activity
MV4-11 [12] = test: Induction of apoptosis in human MV4-11 cells assessed as early apoptotic cells at 6.25 uM after 72 hrs by annexin V/FITC and propidium iodide staining-based flow cytometric analysis (reference value: 5.66 %); type: functional
MV4-11 [13] = test: Induction of apoptosis in human MV4-11 cells assessed as early apoptotic cells at 12.5 uM after 72 hrs by annexin V/FITC and propidium iodide staining-based flow cytometric analysis (reference value: 5.66 %); type: functional
MV4-11 [14] = test: Induction of apoptosis in human MV4-11 cells assessed as necrotic cells at 12.5 uM after 72 hrs by annexin V/FITC and propidium iodide staining-based flow cytometric analysis (reference value: 0.04 %); type: functional
MV4-11 [15] = test: Induction of apoptosis in human MV4-11 cells assessed as viable cells at 25 uM after 72 hrs by annexin V/FITC and propidium iodide staining-based flow cytometric analysis (reference value: 90.3 %); type: functional; conditions: MV4-11, 72 h, read-out: Activity
MV4-11 [16] = test: Induction of apoptosis in human MV4-11 cells assessed as early apoptotic cells at 25 uM after 72 hrs by annexin V/FITC and propidium iodide staining-based flow cytometric analysis (reference value: 5.66 %); type: functional
MV4-11 [17] = test: Induction of apoptosis in human MV4-11 cells assessed as necrotic cells at 25 uM after 72 hrs by annexin V/FITC and propidium iodide staining-based flow cytometric analysis (reference value: 0.04 %); type: functional

`Fc1cccc(-c2nn3c(Cn4nnc5ccccc54)nnc3s2)c1` gave an inhibition [1] of 68%, an inhibition [2] of under 40% and an inhibition [3] of under 40%. The inhibition [4] was under 40%, the Activity (MV4-11 [5]) was 67.64% and the pKd [6] was 4.76. It also gave a pIC50 (Kasumi 1) of under 3.70, an Activity (MV4-11 [7]) of 70.27% and an Activity (MV4-11 [8]) of 25.38%. The Activity (MV4-11 [9]) was 0.99%, the Activity (MV4-11 [10]) was 0% and the viability at 6.25 µM (MV4-11 [11]) was 24.2%. For the same molecule, the Activity (MV4-11 [12]) was 49.5%, the Activity (MV4-11 [13]) was 50.1% and the Activity (MV4-11 [14]) was 3.8%. The viability at 25 µM (MV4-11 [15]) was 6.76%, the Activity (MV4-11 [16]) was 58.2% and the Activity (MV4-11 [17]) was 1.6%.
